# Experimental data taken from ChEMBL document CHEMBL1671756, “In vitro and in vivo antifungal susceptibilities of the Mucoralean fungus Cunninghamella” (2010).
# The source made the active and inactive calls. The calls are words filed in the database; no cut-off is given here.
# Tests used:
# [1] = Antifungal activity against Cunninghamella echinulata UTHSC 03-3725 after 24 hrs by broth microdilution method; assay type: functional
# Method in brief: (§1)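 CLSI broth microdilution for filamentous fungi. Isolates were stored at −80°C and subcultured on potato dextrose agar at 35°C. MICs were read after 24 h. […] The QC strain was Paecilomyces variotii ATCC 36257.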
# [2] = system: Cunninghamella bertholletiae; assay: Antifungal activity against Cunninghamella bertholletiae UTHSC 04-2581 after 24 hrs by broth microdilution method; assay type: functional; settings: UTHSC 04-2581, 24 h; method in brief: as §1
# [3] = Antifungal activity against Cunninghamella echinulata FMR 10973 after 24 hrs by broth microdilution method; assay type: functional; method in brief: as §1
# [4] = Antifungal activity against Cunninghamella echinulata UTHSC 01-2298 after 24 hrs by broth microdilution method; assay type: functional; method in brief: as §1
# [5] = system: Cunninghamella bertholletiae; assay: Antifungal activity against Cunninghamella bertholletiae FMR-9598 after 24 hrs by broth microdilution method; assay type: functional; settings: FMR-9598, 24 h; method in brief: as §1
# [6] = Antifungal activity against Cunninghamella echinulata FMR 10974 after 24 hrs by broth microdilution method; assay type: functional; method in brief: as §1
# [7] = system: Cunninghamella bertholletiae; assay: Antifungal activity against Cunninghamella bertholletiae UTHSC 06-1945 after 24 hrs by broth microdilution method; assay type: functional; settings: UTHSC 06-1945, 24 h; method in brief: as §1
# [8] = system: Cunninghamella bertholletiae; assay: Antifungal activity against Cunninghamella bertholletiae UTHSC 03-2241 after 24 hrs by broth microdilution method; assay type: functional; settings: UTHSC 03-2241, 24 h; method in brief: as §1
# [9] = system: Cunninghamella bertholletiae; assay: Antifungal activity against Cunninghamella bertholletiae UTHSC 05-2275 after 24 hrs by broth microdilution method; assay type: functional; settings: UTHSC 05-2275, 24 h; method in brief: as §1
# [10] = system: Cunninghamella bertholletiae; assay: Antifungal activity against Cunninghamella bertholletiae UTHSC 05-2275 infected in neutropenic OF1 mouse assessed as increase in mouse survival rate at 50 mg/kg, po bid administered 1 day after infection for 7 days relative to untreated control; assay type: functional, organism-based; design: dose 50 mg/kg
# Method in brief: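 Male OF1 mice (~30 g) were made neutropenic with cyclophosphamide 200 mg/kg i.p. plus 5-fluorouracil 150 mg/kg i.v. 1 day before challenge. Challenge was 1 × 10⁴ CFU sporangiospores in 0.2 ml saline via the lateral tail vein. Mice got ceftazidime 5 mg/day s.c. on days 1–7. Dosing started 24 h post-challenge for 7 days. There were 10 mice/group, observed daily for 20 days. Kaplan-Meier analysis with log-rank test.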
# [11] = system: Cunninghamella bertholletiae; assay: Antifungal activity against Cunninghamella bertholletiae UTHSC 05-2275 infected in neutropenic OF1 mouse assessed as increase in mouse survival rate at 25 mg/kg, po bid administered 1 day after infection for 7 days relative to untreated control
# [12] = system: Cunninghamella bertholletiae; assay: Antifungal activity against Cunninghamella bertholletiae UTHSC 05-2275 infected in neutropenic OF1 mouse assessed as decreased fungal load in lung at 25 mg/kg, po bid administered 1 day post infection measured after 4 to 5 days relative to untreated control; assay type: functional, organism-based; design: dose 25 mg/kg
# Method in brief: (§2)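 Neutropenic male OF1 mice (cyclophosphamide 200 mg/kg i.p. + 5-fluorouracil 150 mg/kg i.v., day −1) were infected i.v. with 1 × 10⁴ CFU. Ten mice per group were treated from day 1 and killed by CO₂ on day 5, or on day 4 if moribund. Half of each brain, lung and kidney was homogenized in 1 ml saline. Ten-fold dilutions were plated on PDA for 24 h at 35°C and counted as log₁₀ CFU/g.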
# [13] = system: Cunninghamella bertholletiae; assay: Antifungal activity against Cunninghamella bertholletiae UTHSC 05-2275 infected in neutropenic OF1 mouse assessed as decreased fungal load in kidney at 50 mg/kg, po bid administered 1 day post infection measured after 4 to 5 days relative to untreated control; assay type: functional, organism-based; design: dose 50 mg/kg; method in brief: as §2
# [14] = system: Cunninghamella bertholletiae; assay: Antifungal activity against Cunninghamella bertholletiae UTHSC 05-2275 infected in neutropenic OF1 mouse assessed as decreased fungal load in kidney at 25 mg/kg, po bid administered 1 day post infection measured after 4 to 5 days relative to untreated control; assay type: functional, organism-based; design: dose 25 mg/kg; method in brief: as §2
# [15] = system: Cunninghamella bertholletiae; assay: Antifungal activity against Cunninghamella bertholletiae UTSCH 05-2275 infected in diabetic OF1 mouse assessed as decreased fungal load in lung at 50 mg/kg, po bid administered 1 day post infection measured after 4 to 5 days relative to untreated control; assay type: functional, organism-based; design: dose 50 mg/kg
# Method in brief: (§3)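 Diabetic OF1 mice (streptozocin 210 mg/kg i.p.; glucose >250 mg/dl) were infected i.v. with 1 × 10⁵ CFU, with ceftazidime cover. Ten per group were treated from day 1 and killed day 5, or day 4 if moribund. Half-organ homogenates (brain, lung, kidney) in 1 ml saline were serially diluted 10-fold on PDA, incubated 24 h at 35°C, and reported as log₁₀ CFU/g tissue.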
# [16] = system: Cunninghamella bertholletiae; assay: Antifungal activity against Cunninghamella bertholletiae UTHSC 05-2275 infected in neutropenic OF1 mouse assessed as decreased fungal load in lung at 50 mg/kg, po bid administered 1 day post infection measured after 4 to 5 days relative to untreated control; assay type: functional, organism-based; design: dose 50 mg/kg; method in brief: as §2
# [17] = system: Cunninghamella bertholletiae; assay: Antifungal activity against Cunninghamella bertholletiae UTHSC 05-2275 infected in diabetic OF1 mouse assessed as increase in mouse survival rate at 50 mg/kg, po bid administered 1 day after infection for 7 days relative to untreated control; assay type: functional, organism-based; design: dose 50 mg/kg
# Method in brief: (§4)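 Male OF1 mice were made diabetic with streptozocin 210 mg/kg i.p. Diabetes was confirmed by blood glucose >250 mg/dl at day 10. Challenge was 1 × 10⁵ CFU in 0.2 ml saline i.v. (tail vein), with ceftazidime 5 mg/day s.c. on days 1–7. Treatment began 1 day after challenge for 7 days. There were 10 mice/group, checked daily for 20 days. Kaplan-Meier analysis with log-rank comparison.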
# [18] = system: Cunninghamella bertholletiae; assay: Antifungal activity against Cunninghamella bertholletiae UTHSC 05-2275 infected in diabetic OF1 mouse assessed as increase in mouse survival rate at 25 mg/kg, po bid administered 1 day after infection for 7 days relative to untreated control; assay type: functional, organism-based; design: dose 25 mg/kg; method in brief: as §4
# [19] = system: Cunninghamella bertholletiae; assay: Antifungal activity against Cunninghamella bertholletiae UTSCH 05-2275 infected in diabetic OF1 mouse assessed as decreased fungal load in kidney at 50 mg/kg, po bid administered 1 day post infection measured after 4 to 5 days relative to untreated control; assay type: functional, organism-based; design: dose 50 mg/kg; method in brief: as §3
SMILES,MIC [1] [µg/mL],MIC [2] [µg/mL],MIC [3] [µg/mL],MIC [4] [µg/mL],MIC [5] [µg/mL],MIC [6] [µg/mL],MIC [7] [µg/mL],MIC [8] [µg/mL],MIC [9] [µg/mL],Activity [10],Activity [11],Activity [12],Activity [13],Activity [14],Activity [15],Activity [16],Activity [17],Activity [18],Activity [19]
CC[C@H](C)C[C@H](C)CCCCCCCCC(=O)N[C@H]1C[C@@H](O)[C@@H](NCCN)NC(=O)[C@@H]2[C@@H](O)CCN2C(=O)[C@H]([C@H](O)CCN)NC(=O)[C@H]([C@H](O)[C@@H](O)c2ccc(O)cc2)NC(=O)[C@@H]2C[C@@H](O)CN2C(=O)[C@H]([C@@H](C)O)NC1=O [CASPOFUNGIN],> 16,> 16,> 16,> 16,> 16,> 16,> 16,> 16,> 16,–,–,–,–,–,–,–,–,–,–
CCC(C)n1ncn(-c2ccc(N3CCN(c4ccc(OCC5COC(Cn6cncn6)(c6ccc(Cl)cc6Cl)O5)cc4)CC3)cc2)c1=O (stereo not given) [ITRACONAZOLE],2,1,> 16,> 16,8,> 16,2,1,2,Active,inactive,Active,inactive,inactive,Active,Active,Active,inactive,inactive
C[C@@H](c1nc(-c2ccc(C#N)cc2)cs1)[C@](O)(Cn1cncn1)c1ccc(F)cc1F [RAVUCONAZOLE],> 16,> 16,> 16,> 16,> 16,> 16,> 16,> 16,> 16,–,–,–,–,–,–,–,–,–,–
CN(C/C=C/C#CC(C)(C)C)Cc1cccc2ccccc12 [TERBINAFINE],0.03,0.03,0.06,0.06,0.06,0.06,0.03,0.03,0.06,–,–,–,–,–,–,–,–,–,–
C[C@@H](c1ncncc1F)[C@](O)(Cn1cncn1)c1ccc(F)cc1F [VORICONAZOLE],> 16,16,> 16,> 16,> 16,> 16,16,8,16,–,–,–,–,–,–,–,–,–,–
